Here are results for twelve molecules from ChEMBL document CHEMBL1150348, “Design and synthesis of FAJANU: a de novo C(2) symmetric cyclopeptide family” (2008).

Usually GI50 stands for the concentration at which growth is held to half of that of the control. A low value points to more potent growth inhibition.

Type in all cases: functional
Assay [1] concerns A549. The assay can be described thus: Cytotoxicity against human A549 cells after 72 hrs by SRB assay. Conditions: A549, 72 h. In a few lines: (§1)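 SRB colorimetric growth assay: cells seeded at 5 × 10^3 cells/well in RPMI, grown drug-free 18 h to attach, then samples added (dissolved in DMSO–H2O 3:7) for 72 h exposure. Fixed with cold 50% TCA 60 min at 4 °C, stained with 0.4% SRB in 1% acetic acid 10 min at room temperature, washed, bound dye solubilized in Tris, absorbance read at 490 nm; GI50 derived.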
On the technique in general: The SRB assay estimates cell density from bound dye.

Assay [2] has as its system HT-29. The assay can be described thus: Cytotoxicity against human HT29 cells after 72 hrs by SRB assay. Conditions: HT-29, 72 h. In a few lines: as §1
The subject of assay [3] is MDA-MB-231. The assay can be described thus: Cytotoxicity against human MDA-MB-231 cells after 72 hrs by SRB assay. Conditions: MDA-MB-231, 72 h. The gist of the method:
as §1

Where a SMILES comes first, the peptide text is derived from it. Bridges are numbered along the chain shown (N, C = ends). Roman numbers before positions name the chains, in order. [ ]: non-standard residue; d: D form. The star is where a group is joined. Quinoxaline2carbonyl = O=C(c1cnc2ccccc2n1)*; Quinaldoyl(3-OH) = O=C(c1nc2ccccc2cc1O)*; Quinaldoyl = O=C(c1ccc2ccccc2n1)*; NMeF = CN[C@@H](Cc1ccccc1)C(=O)O; NMeL = CN[C@@H](CC(C)C)C(=O)O; X1 = O=C(c1cc(=O)c2ccccc2o1)*; NMeA = CN[C@@H](C)C(=O)O; Orn = NCCC[C@H](N)C(=O)O; Dap = NC[C@H](N)C(=O)O; Sar = CNCC(=O)O

For the molecule `CC(C)C[C@@H](C(=O)N[C@H]1CNC(=O)[C@H](Cc2ccccc2)N(C)C(=O)[C@H](CC(C)C)N(C)C(=O)[C@@H](NC(=O)[C@H](CC(C)C)N(C)C)CNC(=O)[C@H](Cc2ccccc2)N(C)C(=O)[C@H](CC(C)C)N(C)C1=O)N(C)C`, the figures for the GI50 in assay [1], in assay [2] and in assay [3] were 2.86 µM, 0.65 µM and 0.71 µM, respectively.
The matching figures for `CC(C)C[C@@H](C(=O)N[C@H]1COC(=O)[C@H](Cc2ccccc2)N(C)C(=O)[C@H](CC(C)C)N(C)C(=O)[C@@H](NC(=O)[C@H](CC(C)C)N(C)C)COC(=O)[C@H](Cc2ccccc2)N(C)C(=O)[C@H](CC(C)C)N(C)C1=O)N(C)C`: 2.9 µM, 0.64 µM and 1.23 µM.
The molecule `CC(C)C[C@H]1C(=O)NCCCC[C@H](NC(=O)c2ccc3ccccc3n2)C(=O)N(C)[C@@H](CC(C)C)C(=O)N(C)CC(=O)N(C)[C@@H](CC(C)C)C(=O)NCCCC[C@H](NC(=O)c2ccc3ccccc3n2)C(=O)N(C)[C@@H](CC(C)C)C(=O)N(C)CC(=O)N1C` (I: Quinaldoyl-K[NMeL][Sar][NMeL] / II: Quinaldoyl-K[NMeL][Sar][NMeL]; amide I:1-II:C, I:C-II:1) yielded a concentration for 50% growth inhibition (GI50) in assay [1] of 3.94 µM.
Consider `CC(C)C[C@H]1C(=O)NC[C@H](NC(=O)c2ccc3ccccc3n2)C(=O)N(C)[C@@H](CC(C)C)C(=O)NCC(=O)N(C)[C@@H](CC(C)C)C(=O)NC[C@H](NC(=O)c2ccc3ccccc3n2)C(=O)N(C)[C@@H](CC(C)C)C(=O)NCC(=O)N1C` (I: Quinaldoyl-[Dap][NMeL]G[NMeL] / II: Quinaldoyl-[Dap][NMeL]G[NMeL]; amide I:1-II:C, I:C-II:1), for which the values for the GI50 in assay [1], in assay [2] and in assay [3] were 1.18 µM, 0.62 µM and 0.55 µM, respectively.
In the case of `CC(C)C[C@H]1C(=O)N(C)CC(=O)N(C)[C@@H](C)C(=O)NC[C@H](NC(=O)c2ccc3ccccc3n2)C(=O)N(C)[C@@H](CC(C)C)C(=O)N(C)CC(=O)N(C)[C@@H](C)C(=O)NC[C@H](NC(=O)c2ccc3ccccc3n2)C(=O)N1C` (I: Quinaldoyl-[Dap][NMeL][Sar][NMeA] / II: Quinaldoyl-[Dap][NMeL][Sar][NMeA]; amide I:1-II:C, I:C-II:1), the GI50 stood at 3.53 µM in assay [2] and 5.34 µM in assay [3].
`CC(C)C[C@H]1C(=O)N(C)CC(=O)N(C)[C@@H](Cc2ccccc2)C(=O)NC[C@H](NC(=O)c2ccc3ccccc3n2)C(=O)N(C)[C@@H](CC(C)C)C(=O)N(C)CC(=O)N(C)[C@@H](Cc2ccccc2)C(=O)NC[C@H](NC(=O)c2ccc3ccccc3n2)C(=O)N1C` (I: Quinaldoyl-[Dap][NMeL][Sar][NMeF] / II: Quinaldoyl-[Dap][NMeL][Sar][NMeF]; amide I:1-II:C, I:C-II:1): the figures for the GI50 in assay [1] and in assay [2] were 4.16 µM and 4.08 µM, respectively.
For `CC(C)C[C@H]1C(=O)NC[C@H](NC(=O)c2ccc3ccccc3n2)C(=O)N(C)[C@@H](CC(C)C)C(=O)N(C)CC(=O)N(C)[C@@H](CC(C)C)C(=O)OC[C@H](NC(=O)c2ccc3ccccc3n2)C(=O)N(C)[C@@H](CC(C)C)C(=O)N(C)CC(=O)N1C` (I: Quinaldoyl-[Dap][NMeL][Sar][NMeL] / II: Quinaldoyl-S[NMeL][Sar][NMeL]; amide I:1-II:C; ester I:C-II:1), the GI50 is 2.76 µM in assay [1], 1.23 µM in assay [2] and 1.16 µM in assay [3].
Consider `CC(C)C[C@H]1C(=O)NC[C@H](NC(=O)c2ccc3ccccc3n2)C(=O)N(C)[C@@H](CC(C)C)C(=O)N(C)CC(=O)N(C)[C@@H](CC(C)C)C(=O)NC[C@H](NC(=O)c2ccc3ccccc3n2)C(=O)N(C)[C@@H](CC(C)C)C(=O)N(C)CC(=O)N1C` (I: Quinaldoyl-[Dap][NMeL][Sar][NMeL] / II: Quinaldoyl-[Dap][NMeL][Sar][NMeL]; amide I:1-II:C, I:C-II:1), for which the GI50 came to 0.57 µM in assay [1], 0.5 µM in assay [2] and 0.64 µM in assay [3].
As to `CC(C)C[C@H]1C(=O)NCCC[C@H](NC(=O)c2ccc3ccccc3n2)C(=O)N(C)[C@@H](CC(C)C)C(=O)N(C)CC(=O)N(C)[C@@H](CC(C)C)C(=O)NCCC[C@H](NC(=O)c2ccc3ccccc3n2)C(=O)N(C)[C@@H](CC(C)C)C(=O)N(C)CC(=O)N1C` (I: Quinaldoyl-[Orn][NMeL][Sar][NMeL] / II: Quinaldoyl-[Orn][NMeL][Sar][NMeL]; amide I:1-II:C, I:C-II:1), the values for the GI50 in assay [1], in assay [2] and in assay [3] were 2.94 µM, 2.44 µM and 5.8 µM, respectively.
As to `CC(C)C[C@H]1C(=O)NC[C@H](NC(=O)c2cnc3ccccc3n2)C(=O)N(C)[C@@H](CC(C)C)C(=O)N(C)CC(=O)N(C)[C@@H](CC(C)C)C(=O)NC[C@H](NC(=O)c2cnc3ccccc3n2)C(=O)N(C)[C@@H](CC(C)C)C(=O)N(C)CC(=O)N1C` (I: Quinoxaline2carbonyl-[Dap][NMeL][Sar][NMeL] / II: Quinoxaline2carbonyl-[Dap][NMeL][Sar][NMeL]; amide I:1-II:C, I:C-II:1), the GI50 stood at 1.41 µM in assay [1], 1.23 µM in assay [2] and 1.67 µM in assay [3].
With `CC(C)C[C@H]1C(=O)NC[C@H](NC(=O)c2cc(=O)c3ccccc3o2)C(=O)N(C)[C@@H](CC(C)C)C(=O)N(C)CC(=O)N(C)[C@@H](CC(C)C)C(=O)NC[C@H](NC(=O)c2cc(=O)c3ccccc3o2)C(=O)N(C)[C@@H](CC(C)C)C(=O)N(C)CC(=O)N1C` (I: X1-[Dap][NMeL][Sar][NMeL] / II: X1-[Dap][NMeL][Sar][NMeL]; amide I:1-II:C, I:C-II:1), the figures for the GI50 in assay [2] and in assay [3] were 2.91 µM and 2.31 µM, respectively.
In the case of `CC(C)C[C@H]1C(=O)NC[C@H](NC(=O)c2nc3ccccc3cc2O)C(=O)N(C)[C@@H](CC(C)C)C(=O)N(C)CC(=O)N(C)[C@@H](CC(C)C)C(=O)NC[C@H](NC(=O)c2nc3ccccc3cc2O)C(=O)N(C)[C@@H](CC(C)C)C(=O)N(C)CC(=O)N1C` (I: {Quinaldoyl(3-OH)}-[Dap][NMeL][Sar][NMeL] / II: {Quinaldoyl(3-OH)}-[Dap][NMeL][Sar][NMeL]; amide I:1-II:C, I:C-II:1), the values for the GI50 in assay [1] and in assay [2] were 2.4 µM and 3.43 µM, respectively.
